According to PMC6338520 (Cell chemical biology, 2018):

Columns and labels:
[1] = target: TgPPT1 (Toxoplasma gondii, UniProt S4UG63); test: Steady-state kinetics of fluorogenic substrate hydrolysis by recombinant TgPPT1; type: biochemical; conditions: QStE 10 μM, TgPPT1 100 nM
[2] = target: HsAPT1 (Homo sapiens, UniProt O75608); test: Steady-state kinetics of fluorogenic substrate hydrolysis by recombinant HsAPT1; type: biochemical; conditions: QStE 10 μM, HsAPT1 50 nM
[3] = test system: HsAPT1, HsAPT2 and TgPPT1; test: Steady-state kinetics, statement made for all three depalmitoylases together; type: biochemical; conditions: all three enzymes
[4] = target: phospholipase A2 (PLA2) (Sus scrofa, UniProt P00592); test: QStE hydrolysis by recombinant PLA2; type: biochemical; conditions: QStE 10 μM, PLA2 500 nM
[5] = target: T1, monoacylglycerol lipase (MGLL) (Homo sapiens, UniProt Q99685); test: QStE hydrolysis by recombinant MGLL; type: biochemical; conditions: QStE 10 μM, MGLL 500 nM
T1 sequence (Q99685 1-303): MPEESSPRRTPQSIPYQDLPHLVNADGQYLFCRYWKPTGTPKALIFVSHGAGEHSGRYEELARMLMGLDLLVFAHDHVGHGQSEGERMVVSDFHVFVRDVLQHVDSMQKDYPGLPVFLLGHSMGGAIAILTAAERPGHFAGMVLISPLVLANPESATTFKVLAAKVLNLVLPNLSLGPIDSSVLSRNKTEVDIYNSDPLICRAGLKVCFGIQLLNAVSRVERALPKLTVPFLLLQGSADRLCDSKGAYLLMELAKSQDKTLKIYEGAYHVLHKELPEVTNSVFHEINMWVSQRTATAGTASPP

[6] = test system: mouse liver lysates; test: Substrate hydrolysis in mouse liver homogenate with or without Palmostatin B; type: biochemical; conditions: lysate 20 μg; for substrate processing by mouse liver lysates: substrate 5 μM
In short: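 Liver from 14-week-old virgin female C57BL/6 mice, washed twice in cold PBS, minced, sonicated in cold PBS, clarified, protein quantified by BCA. Homogenate (20 μg) preincubated with DMSO or Palmostatin B (10 μM) for 30 min on ice, then fluorogenic thioester substrate or colorimetric esterase substrate 4-NPO added (5 μM). Hydrolysis plotted.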

[7] = Solubility of the quenched substrates in buffer; type: physicochemical; conditions: method not described
[8] = test system: PC3 cell lysate; test: QStE hydrolysis in PC3 cell lysate with inhibitors; type: biochemical, human; conditions: lysate 20 μg, inhibitor 10 μM, 30 min on ice, QStE 5 μM; three replicates
[9] = test system: T. gondii lysates; test: In situ depalmitoylase activity in T. gondii lysates; type: biochemical, Toxoplasma gondii; conditions: ASC20KRNT 2.5 μM, Ku80 T. gondii lysate 5 μg, inhibitor 10 μM

Sequence of phospholipase A2 (PLA2) (P00592 23-146): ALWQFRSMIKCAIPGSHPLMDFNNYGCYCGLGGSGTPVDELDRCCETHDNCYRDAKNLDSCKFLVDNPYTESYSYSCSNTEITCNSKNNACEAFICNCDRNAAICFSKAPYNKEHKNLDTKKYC
Sequence of HsAPT1 (O75608 whole entry): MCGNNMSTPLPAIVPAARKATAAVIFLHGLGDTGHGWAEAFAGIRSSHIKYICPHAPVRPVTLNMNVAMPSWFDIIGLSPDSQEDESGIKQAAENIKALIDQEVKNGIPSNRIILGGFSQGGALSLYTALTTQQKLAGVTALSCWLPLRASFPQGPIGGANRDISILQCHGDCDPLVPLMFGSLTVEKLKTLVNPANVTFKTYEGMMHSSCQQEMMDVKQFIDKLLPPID

SMILES: CN(C)c1ccc(/N=N/c2ccc(C(=O)NCCCn3cc(CCCCCCCCCCCCCCCC(=O)SC[C@H](NC(=O)c4cc5ccc(O)cc5oc4=O)C(=O)N4CCOCC4)nn3)cc2)cc1 [QStE, (R)-S-(2-(7-hydroxy-2-oxo-2H-chromene-3-carboxamido)-3-morpholino-3-oxopropyl) (E)-16-(1-(3-(4-((4-(dimethylamino)phenyl)diazenyl)benzamido)propyl)-1H-1,2,3-triazol-4-yl)hexadecanethioate]
- QStE hydrolysis by TgPPT1, specificity panel [1]: readily hydrolyzed
- QStE hydrolysis by APT1, specificity panel [2]: readily hydrolyzed
- catalytic efficiency for QStE compared to QSE, times greater [3]: 10-30 times
- QStE hydrolysis by PLA2 [4]: not hydrolyzed
- QStE hydrolysis by MGLL [5]: not hydrolyzed
- substrate processing by mouse liver lysates [6]: robust processing
- soluble in aqueous buffer at concentrations up to ([7]; aqueous buffer): up to 100 μM
- soluble in detergent supplemented buffer at concentrations up to ([7]; buffer with CHAPS, 10 mM): up to 500 μM

SMILES: CCCCCCCC(=O)Oc1ccc([N+](=O)[O-])cc1 [4-NPO, 4-nitrophenyl octanoate]
- substrate processing by mouse liver lysates [6]: more effectively processed

SMILES: CCCCCCCCCCCCCCCCS(=O)(=O)F [HDSF, hexadecylsulfonyl fluoride]
- effect of inhibitor on QStE processing in PC3 cell lysate [8]: only minor reductions

SMILES: O=S(=O)(F)Cc1ccccc1 [PMSF, phenylmethylsulfonyl fluoride]
- effect of inhibitor on QStE processing in PC3 cell lysate [8]: did not reduce

SMILES: CCCCCCCCCC[C@@H]1C(=O)O[C@H]1CCc1ccc(OC)c(OC)c1 [PalmB, Palmostatin B]
- effect of inhibitor on 4-NPO processing in mouse liver lysates ([6]; inhibitor 10 μM, 30 min on ice, 4-NPO 5 μM): only slightly reduced
- effect of inhibitor on QStE processing in mouse liver lysates ([6]; inhibitor 10 μM, 30 min on ice, QStE 5 μM): completely blocked
- effect of inhibitor on QStE processing in PC3 cell lysate [8]: completely block
- effect of inhibitor on activity in T. gondii lysate [9]: completely abolished

SMILES: O=C(CN1CCN(C(=O)c2ccco2)CC1)Nc1cc(C(F)(F)F)ccc1Cl [ML348]
- effect of inhibitor on QStE processing in PC3 cell lysate [8]: only minor reductions

SMILES: COc1ccc(N2CCN(C(=O)c3cc4c(s3)-c3ccccc3S(=O)(=O)C4)CC2)cc1 [ML349]
- effect of inhibitor on QStE processing in PC3 cell lysate [8]: only minor reductions
